From paper PMC11345372 (ESMO Open, 2024)
Entries after “also recorded” stand apart in the source; their conditions may differ. Like-named read-outs stand apart in the source and are kept apart here.

What was measured:
[1] = Aluminum level monitoring; format: in vivo, human; conditions: for Aluminum level, mean (standard deviation): baseline 0.26 (0.088)
[2] = tested on: adult patients with advanced solid tumors; assay: Dose escalation: DLT, MTD and recommended dose for expansion; format: in vivo, human
Outline: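 Escalation was guided by an adaptive Bayesian hierarchical logistic regression model with escalation-with-overdose-control. Dosing started at 100 μg and tested 100, 200, 400 and 600 μg intratumoral TLR-7 agonist biweekly, alone or with anti-PD-1 antibody 400 mg IV on day 1 of each 28-day cycle. AEs were graded by CTCAE v4.03. All treated patients formed the safety set. Data cut-off was 30 June 2022.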

[3] = tested on: advanced solid tumors; assay: Antitumor activity per iRECIST; format: in vivo, human; conditions: all patients, groups pooled
Outline: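 Adults with advanced solid tumours received the TLR-7 agonist intratumorally, 100-600 μg on days 1 and 15 of 28-day cycles 1-2 and 5-6, alone or with anti-PD-1 antibody 400 mg IV Q4W. Response was assessed per iRECIST. iORR and iDCR are given with 90% Clopper–Pearson exact CIs. iPFS was estimated by Kaplan–Meier with median, 90% CI and 3-24-month rates, summarised by treatment group.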

[4] = tested on: adult patients with advanced solid tumors
[5] = Serum pharmacokinetics after intratumoral LHC165, LC-MS/MS, non-compartmental; format: in vivo, human
Outline: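 Serum concentrations of the TLR-7 agonist were measured by validated LC-MS/MS after intratumoral dosing at 100-600 μg Q2W. Dosing was alone or with anti-PD-1 antibody 400 mg IV Q4W. Parameters (Cmax, AUClast, terminal t½) were derived by non-compartmental analysis on C1D1 and C2D15. Geometric CV% was reported.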

[6] = tested on: advanced solid tumors; assay: Antitumor activity per RECIST v1.1; format: in vivo, human
Outline: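 Open-label phase I/Ib in adults (≥18 y, ECOG ≤2, RECIST-measurable disease, progressed on or intolerant to standard care). The TLR-7 agonist, 100-600 μg, was given intratumorally on days 1 and 15 of 28-day cycles 1-2 and 5-6, with a pause in cycles 3-4. Combination patients also received anti-PD-1 antibody 400 mg IV over 30 min Q4W. ORR and DCR (CR+PR+SD) are given with 90% Clopper–Pearson exact CIs. PFS uses Kaplan–Meier with median, 90% CI and landmark rates.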

[7] = tested on: patients with solid tumors; conditions: IT; including grade 3/4 cytokine release syndrome, pyrexia, fatigue, chills, decreased lymphocyte count, nausea, injection-site pain; cited from earlier work
[8] = tested on: advanced anaplastic thyroid carcinoma; conditions: immune-related response criteria; cited from earlier work
[9] = all grades, all patients N = 45 (SA and combination groups pooled)
[10] = all grades, by treatment group (SA n = 21; combination n = 24)
[11] = grade ≥3, all patients N = 45 (SA and combination groups pooled)
[12] = grade ≥3, by treatment group (SA n = 21; combination n = 24)
[13] = overall, 45 patients, groups pooled
[14] = RECIST v1.1, all patients N = 45 (SA and combination groups pooled)
[15] = RECIST v1.1, all patients, groups pooled
[16] = RECIST v1.1, by treatment group
[17] = RECIST v1.1, by treatment group (SA n = 21; combination n = 24)

## Cc1cc(OCCOCCC(F)(F)P(=O)(O)O)ccc1CCc1cnc2c(N)nc3cc(CCC(=O)O)ccc3c2c1 [LHC165]
[1]; LHC165 adsorbed to aluminum hydroxide
  AEs specific to aluminum toxicity: No AEs specific to aluminum toxicity were reported
[1]; cycle 1 day 15 (C1D15)
  Aluminum level, mean (standard deviation): 0.24 (0.087) μmol/L
[1]; end of treatment
  Aluminum level, mean (standard deviation): 0.30 (0.128) μmol/L
[1]; mild elevation levels >1.85 μmol/L
  Maximum observed aluminum value during the study: 0.520 µmol
[2]; LHC165 100-600 μg biweekly IT, SA and with spartalizumab 400 mg Q4W
  MTD: No maximum tolerated dose was reached; also recorded: not reached
[2]; biweekly IT, as SA and in combination with spartalizumab 400 mg Q4W
  Recommended dose for expansion (RDE): 600 µg
[2]; combination: two episodes of grade 3 pancreatitis at LHC165 400 μg
  DLTs observed during dose escalation: No DLTs
[3]
  Overall median immune-related PFS (iPFS): 1.7 months
[4]; 40 of 45 patients, SA and combination groups pooled
  Patients with at least one AE of any grade, regardless of relationship with LHC165 or spartalizumab: 88.9%
[4]; 45 patients, groups pooled
  Most common non-SAE: anemia: 24.4%
  Most common non-SAE: pyrexia: 37.8%
  Patients with at least one SAE, regardless of relationship: 22.2%
  SAE suspected to be related to LHC165 and spartalizumab: grade 3 pancreatitis: 2.2%
  SAE suspected to be related to the study drug: grade 3 pancreatitis, number of patients: 1 n
[4]; across all dose levels, 16 of 45 patients, groups pooled
  Patients with treatment-related AEs (TRAEs, all grades): 35.6%
[4]; across all dose levels, 40 of 45 patients, groups pooled
  Patients with non-SAEs (≥10%): 88.9%
[4]; all 45 patients, groups pooled
  Drug-related AE: asthenia: 4.4%
  Drug-related AE: chills: 11.1%
  Drug-related AE: pruritus: 13.3%
  Drug-related AE: pyrexia: 22.2%
[4]; [9]
  Asthenia, treatment-related AE: 2 (4.4) n (%)
  Chills, treatment-related AE: 5 (11.1) n (%)
  Pruritus, treatment-related AE: 6 (13.3) n (%)
  Pyrexia, treatment-related AE: 10 (22.2) n (%)
  TRAEs leading to discontinuation: pancreatitis: 1 (2.2) n (%)
  ≥1 AE suspected to be related to LHC165 or spartalizumab: 16 (35.6) n (%)
[4]; [10]
  Asthenia, treatment-related AE: 0 n (%)
  Chills, treatment-related AE: 1 (4.8) n (%)
  Pruritus, treatment-related AE: 0 n (%)
  Pyrexia, treatment-related AE: 2 (9.5) n (%)
  TRAEs leading to discontinuation: pancreatitis: 0 n (%)
  ≥1 AE suspected to be related to LHC165 or spartalizumab: 2 (9.5) n (%)
[4]; by treatment group (2 of 21; 14 of 24)
  Patients with one or more TRAE: 9.5%
[4]; by treatment group (SA n = 21; combination n = 24)
  Patients with at least one treatment permanent discontinuation by reason: adverse event: 2 (9.5) n (%)
[4]; by treatment group, SA: hypotension, not related, combination: pancreatitis, DLT
  Patients who discontinued study treatment due to AE: 4.8%
[4]; by treatment group, not related to treatment (respiratory failure; fatal septic shock)
  Patients who discontinued study treatment due to death: 4.8%
[4]; [11]
  Asthenia, treatment-related AE: 0 n (%)
  Chills, treatment-related AE: 0 n (%)
  Pruritus, treatment-related AE: 0 n (%)
  Pyrexia, treatment-related AE: 0 n (%)
  TRAEs leading to discontinuation: pancreatitis: 1 (2.2) n (%)
  ≥1 AE suspected to be related to LHC165 or spartalizumab: 0 n (%)
[4]; [12]
  Asthenia, treatment-related AE: 0 n (%)
  Chills, treatment-related AE: 0 n (%)
  Pruritus, treatment-related AE: 0 n (%)
  Pyrexia, treatment-related AE: 0 n (%)
  TRAEs leading to discontinuation: pancreatitis: 0 n (%)
  ≥1 AE suspected to be related to LHC165 or spartalizumab: 0 n (%)
[4]; [13]
  AE leading to dose interruption or dose adjustment: aspartate aminotransferase increased: 4.4%
  Patients with at least one AE leading to dose interruption or dose adjustment: 11.1%
  Patients with at least one AE leading to treatment discontinuation: 4.4%
[4]; overall, 45 patients, groups pooled, each term
  AEs leading to dose interruption or dose adjustment, each of: alanine aminotransferase increased, fatigue, gastroesophageal reflux disease, hyponatremia, suspected COVID-19: 2.2%
[5]; 100-600 μg IT
  Dose dependence of Cmax and AUClast: increased in a dose-dependent manner
[5]; Cmax and AUClast between C1D1 and C2D15 comparable
  Accumulation in serum LHC165 after multiple IT injections: No accumulation
[5]; comparable exposure between SA and combination groups
  Drug–drug interaction between LHC165 and spartalizumab: No evidence of drug–drug interaction
[6]; RECIST v1.1, Kaplan–Meier, by treatment group, listed as LHC165 SA
  Median PFS: 1.4 months
[6]; [14]
  Best overall response: CR: 0 n (%)
  Best overall response: PD: 27 (60.0) n (%)
  Best overall response: PR: 3 (6.7) n (%)
  Best overall response: SD: 5 (11.1) n (%)
  Best overall response: Unknown: 10 (22.2) n (%)
  DCR (CR + PR + SD): 8 (17.8) n (%)
  ORR (CR + PR): 3 (6.7) n (%)
[6]; [15]
  DCR / disease control: 17.8%
  ORR (CR + PR) across all tumor types: 6.7%
[6]; [16]
  Best overall response PD: 66.7%
  Best overall response PR: 4.8%
  Best overall response unknown (UNK): 28.6%
[6]; [17]
  Best overall response: CR: 0 n (%)
  Best overall response: PD: 14 (66.7) n (%)
  Best overall response: PR: 1 (4.8) n (%)
  Best overall response: SD: 0 n (%)
  Best overall response: Unknown: 6 (28.6) n (%)
  DCR (CR + PR + SD): 1 (4.8) n (%)
  ORR (CR + PR): 1 (4.8) n (%)
[6]; RECIST v1.1, responders by treatment group
  DOR, median (range): 3.81 (3.8-3.8) months
[6]; RECIST v1.1, responders, all patients (SA and combination groups pooled)
  DOR, median (range): 13.77 (3.8-29.7) months
[6]; all patients, groups pooled
  Overall median PFS: 1.7 months
[6]; by treatment group
  Patients who discontinued study treatment due to progressive disease: 71.4%

## CCCCCCCCCCCCCCCCCC(=O)NCCCCOn1c(CCCC)nc2c(N)nc3ccccc3c21 [MEDI9197]
[7]
  Toxicities: tolerable toxicities

B1: spartalizumab: humanized immunoglobulin G4 (IgG4) anti-programmed cell death protein-1 (anti–PD-1) monoclonal antibody (antibody, chains of the INN, looked up, V domains shown)
VH: EVQLVQSGAEVKKPGESLRISCKGSGYTFTTYWMHWVRQATGQGLEWMGNIYPGTGGSNFDEKFKNRVTITADKSTSTAYMELSSLRSEDTAVYYCTRWTTGTGAYWGQGTTVTVSS
VL: EIVLTQSPATLSLSPGERATLSCKSSQSLLDSGNQKNFLTWYQQKPGQAPRLLIYWASTRESGVPSRFSGSGSGTDFTFTISSLEAEDAATYYCQNDYSYPYTFGQGTKVEIK
[8]
  Overall response rate (ORR): 24%
